According to article PMC3525873 (British Journal of Pharmacology, 2012):

Legend:
[1] = molecular target: STIM1/Orai1-mediated SOCE (Rattus norvegicus, UniProt Q5M848); experiment: Fura-2 Ca2+ re-addition, thapsigargin-depleted native RBL-2H3 cells; type: cell-based
In short: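 Native RBL-2H3 cells were loaded with 2 μM Fura-2-AM for 45 min and perfused in Ca2+-free extracellular solution at room temperature. Stores depleted with 1 μM thapsigargin for 5 min. Test compound present ≥5 min before and throughout. Ca2+ entry evoked by 2 mM Ca2+ re-addition; 340/380 nm ratio read (510 nm emission). Inhibition expressed as % of control peak entry. IC50 by 4-parameter logistic fit; 3–5 experiments, 29–80 cells.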

TRPC3 = molecular target: T1, TRPC3 (Homo sapiens, UniProt Q13507); experiment: Patch-clamp of TRPC3 currents in HEK293 cells transiently expressing TRPC3; type: cell-based
T1 sequence (Q13507 74-921 limits assumed): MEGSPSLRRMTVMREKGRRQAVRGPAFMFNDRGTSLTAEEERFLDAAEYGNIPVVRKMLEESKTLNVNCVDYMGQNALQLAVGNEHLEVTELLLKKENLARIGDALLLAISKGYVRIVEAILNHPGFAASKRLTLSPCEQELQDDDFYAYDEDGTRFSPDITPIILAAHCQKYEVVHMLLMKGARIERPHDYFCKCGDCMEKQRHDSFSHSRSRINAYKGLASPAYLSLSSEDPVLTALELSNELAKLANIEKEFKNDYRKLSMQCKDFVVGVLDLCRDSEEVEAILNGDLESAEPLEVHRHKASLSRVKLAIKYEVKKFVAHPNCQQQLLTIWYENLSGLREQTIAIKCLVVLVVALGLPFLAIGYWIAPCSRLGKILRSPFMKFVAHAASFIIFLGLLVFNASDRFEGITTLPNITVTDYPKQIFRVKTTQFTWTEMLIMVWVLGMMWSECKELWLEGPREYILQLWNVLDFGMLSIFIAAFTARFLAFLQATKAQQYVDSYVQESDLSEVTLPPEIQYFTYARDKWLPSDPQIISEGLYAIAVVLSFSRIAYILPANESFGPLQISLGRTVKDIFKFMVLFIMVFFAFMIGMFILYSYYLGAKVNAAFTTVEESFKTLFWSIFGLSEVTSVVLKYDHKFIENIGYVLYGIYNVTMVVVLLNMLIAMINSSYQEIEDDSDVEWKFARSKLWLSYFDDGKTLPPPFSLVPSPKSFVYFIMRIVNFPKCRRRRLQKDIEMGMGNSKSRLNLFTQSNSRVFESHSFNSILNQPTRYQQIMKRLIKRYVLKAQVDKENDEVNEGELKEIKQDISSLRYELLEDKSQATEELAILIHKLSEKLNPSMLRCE

[2] = molecular target: CRAC currents in native RBL-2H3 cells (Rattus norvegicus, UniProt Q5M848); experiment: Patch-clamp of CRAC currents in native RBL-2H3 cells; type: cell-based
Chain of CRAC currents in native RBL-2H3 cells (Q5M848 whole entry): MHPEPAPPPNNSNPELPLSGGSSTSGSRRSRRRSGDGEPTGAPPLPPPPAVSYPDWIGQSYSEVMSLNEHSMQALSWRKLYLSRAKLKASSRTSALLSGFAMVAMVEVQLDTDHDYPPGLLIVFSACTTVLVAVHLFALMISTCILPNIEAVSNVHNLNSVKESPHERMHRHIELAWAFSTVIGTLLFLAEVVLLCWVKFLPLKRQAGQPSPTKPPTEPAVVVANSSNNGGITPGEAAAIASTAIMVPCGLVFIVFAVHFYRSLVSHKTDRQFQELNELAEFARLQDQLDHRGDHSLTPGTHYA
In short: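 Whole-cell recording of native RBL-2H3 cells at room temperature. Stores depleted passively by 20 mM EGTA in the Cs-methanesulphonate pipette solution (pH 7.2). Bath contained 20 mM CaCl2 (pH 7.4). Ramps from −90 to +90 mV over 1 s, holding +30 mV. Test compound at 3 μM, pre-incubated or applied acutely. Net current (minus basal) read at −85 mV 300 s after break-in; n ≥ 6 cells.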

NFAT = experiment: GFP-NFAT translocation in RBL-2H3 cells; type: cell-based; details: 10 μM, thapsigargin 1 μM then 2 mM Ca2+ re-addition
In short: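 RBL-2H3 cells electroporated with GFP-NFAT (20 μg DNA, 300 V, 275 μF) 12–18 h beforehand, on coverslips. In nominally Ca2+-free buffer, stores depleted with 1 μM thapsigargin for 5 min, then 2 mM CaCl2 added. Test compound at 10 μM in all buffers. Basal taken before depletion. Cells fixed in paraformaldehyde with DAPI-stained nuclei. Nuclear/cytosolic GFP intensity ratio measured; ≥18 cells per condition.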

TRPC6 = molecular target: T2, TRPC6 (Mus musculus, UniProt Q61143); experiment: Fura-2 Ca2+ entry in HEK293 cells overexpressing GFP-TRPC6; type: cell-based, murine
T2 sequence (Q61143 1-930): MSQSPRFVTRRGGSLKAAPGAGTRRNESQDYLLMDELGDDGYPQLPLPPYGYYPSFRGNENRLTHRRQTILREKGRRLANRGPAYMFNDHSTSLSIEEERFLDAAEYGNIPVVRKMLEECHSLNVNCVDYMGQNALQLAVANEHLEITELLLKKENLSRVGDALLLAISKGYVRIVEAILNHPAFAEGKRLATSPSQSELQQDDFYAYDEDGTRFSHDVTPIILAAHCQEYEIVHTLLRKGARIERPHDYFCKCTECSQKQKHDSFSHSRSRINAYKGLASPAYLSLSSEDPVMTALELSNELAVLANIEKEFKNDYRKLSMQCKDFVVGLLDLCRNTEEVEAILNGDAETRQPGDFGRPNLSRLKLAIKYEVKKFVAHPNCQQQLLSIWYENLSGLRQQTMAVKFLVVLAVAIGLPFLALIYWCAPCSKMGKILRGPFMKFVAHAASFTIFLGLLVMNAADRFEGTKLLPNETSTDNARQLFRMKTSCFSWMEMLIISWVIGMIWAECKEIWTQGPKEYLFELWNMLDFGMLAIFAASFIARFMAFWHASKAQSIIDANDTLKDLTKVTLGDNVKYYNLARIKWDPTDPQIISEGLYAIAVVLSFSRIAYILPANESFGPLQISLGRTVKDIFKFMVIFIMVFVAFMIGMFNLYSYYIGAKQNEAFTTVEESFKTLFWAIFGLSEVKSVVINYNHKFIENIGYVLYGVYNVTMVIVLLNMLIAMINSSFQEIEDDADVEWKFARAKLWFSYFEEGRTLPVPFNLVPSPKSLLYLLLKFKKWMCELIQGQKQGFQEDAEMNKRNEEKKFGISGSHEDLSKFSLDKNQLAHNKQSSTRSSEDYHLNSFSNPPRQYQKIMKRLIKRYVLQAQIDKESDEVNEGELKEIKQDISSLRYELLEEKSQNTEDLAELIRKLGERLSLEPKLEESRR

Chain of STIM1/Orai1-mediated SOCE (Q5M848 whole entry, the tested form may be a part): as the sequence (Q5M848 whole entry) above

| Higher potency in SOCE model than in TRPC3-ROCE model, orders of magnitude ([1]; RBL-2H3 SOCE vs TRPC3 ROCE) [OM] | Higher potency in SOCE model than in TRPC3-ROCE model ([1]; ratio of IC50 values, RBL-2H3 SOCE vs TRPC3 ROCE) [fold] | TRPC3 currents remaining (TRPC3; 3 μM, percent of control) [%] | Effect on CRAC Ca2+ entry-mediating conductance ([2]; 3 μM pre-incubation) | IC50 (TRPC6) [µM] | Reduction of Ca2+ entry (Orai-mediated) ([1]; 3 μM) [%] | Effect on TRPC3 Ca2+ entry-mediating conductance (TRPC3; 3 μM pre-incubation, carbachol) | inhibition at 3 µM ([2]; RBL-2H3, read-out: Inhibition of CRAC currents) [%] | Structure (SMILES) | Effect on NFAT translocation (NFAT) | Effect on OAG-induced TRPC3 membrane currents (TRPC3; 3 μM, OAG 100 μM) |
| --- | --- | --- | --- | --- | --- | --- | --- | --- | --- | --- |
| 1.58 | 37 | 52 | completely inhibiting CRAC currents | > 10 | – | – | – | O=C(Nc1ccc(-n2nc(C(F)(F)F)cc2C(F)(F)F)cc1)c1ccncc1F [Pyr6, N-(4-(3,5-bis(trifluoromethyl)-1H-pyrazole-1-yl)phenyl)-3-fluoroisonicotinamide] | clearly inhibited NFAT translocation | – |
| – | – | – | – | > 10 | 30 | eliminated TRPC3 currents | ~50 | Cc1ccc(S(=O)(=O)Nc2ccc(-n3nc(C(F)(F)F)cc3C(F)(F)F)cc2)cc1 [Pyr10, N-(4-(3,5-bis(trifluoromethyl)-1H-pyrazole-1-yl)phenyl)-4-methylbenzenesulfonamide] | failed to suppress NFAT activation significantly | potently blocks DAG-mediated TRPC3 membrane currents |
